# Experimental data of several laboratories.
# Protocols differ between the studies behind these lines.
# Target: Homeodomain-interacting protein kinase 1 (HIPK1, Homo sapiens, UniProt Q86Z02)
SMILES,effect on,action,technique,concentration,quantity,value
CCCS(=O)(=O)Nc1ccc(F)c(C(=O)c2c[nH]c3ncc(-c4ccc(Cl)cc4)cc23)c1F,enzyme activity,inhibitor,,1 µM,inhibition,< 10%
CCN(CC)CCNC(=O)c1c(C)[nH]c(/C=C2\C(=O)Nc3ccc(F)cc32)c1C,enzyme activity,inhibitor,,0.3 µM,inhibition,26%
O=C(O)c1ccc2c(c1)nc(NCc1ccccc1)c1ccncc12,enzyme activity,inhibitor,radiometric,1 µM,remaining activity,76%
CO[C@@H](C)c1c(Nc2ccc([C@@H](N(C)C(=O)C3CCS(=O)(=O)CC3)C(F)(F)F)cc2)cnc2cc(Cl)nn12,cell-free assay,,competition with immobilised ligand,1 µM,remaining binding,56%
FC(F)(F)Oc1cccc(-c2cnc3ccc(-c4ccncc4)nn23)c1,enzyme activity,inhibitor,radiometric,5 µM,activity vs control,29%
O=C(O)c1ccc2c(c1)nc(Nc1ccc(F)c(Cl)c1)c1ncncc12,enzyme activity,inhibitor,radiometric,1 µM,remaining activity,6%
COc1cc2c(N3CCN(C(=O)Nc4ccc(OC(C)C)cc4)CC3)ncnc2cc1OCCCN1CCCCC1,cell-free assay,,,0.5 µM,remaining signal,98.9%
Cc1ccc(Nc2nccc(N(C)c3ccc4c(C)n(C)nc4c3)n2)cc1S(N)(=O)=O,enzyme activity,inhibitor,,10 µM,inhibition,21%
COCCOc1nc(-c2ccc(Cl)nc2)nc2c1CN(C(=O)c1ncn3ccccc13)CC2,cell-free assay,,competition with immobilised ligand,0.1 µM,remaining binding,90%
CC/C(=N\NC(=O)NCc1cccc(O)c1)c1ccc(O)c(C)c1O,enzyme activity,inhibitor,,0.1 µM,inhibition,6.3%
COc1cccc(Nc2nc3cc(C(=O)O)ccc3c3cnccc23)c1,enzyme activity,inhibitor,radiometric,1 µM,remaining activity,11%
CC1=C(C#N)C(c2ccc3c(c2)c(NC(=O)c2ccccc2C)nn3C)C(C#N)=C(C)N1,cell-free assay,,competition with immobilised ligand,1 µM,remaining binding,71%
Cc1ccc(C(=O)NCc2ccsc2)cc1C#Cc1cn(C(C)C)c2ncnc(N)c12,enzyme activity,inhibitor,,1 µM,activity vs control,106%
O=C(NCCCC1CCCCC1)c1ccc(CNC(=O)c2cnn(-c3ccccc3)c2C(F)(F)F)cc1,cell-free assay,,competition with immobilised ligand,0.1 µM,remaining binding,99%
O=C(O)c1ccc2c(c1)nc(Nc1ccc(Cl)cc1)c1ccncc12,enzyme activity,inhibitor,radiometric,1 µM,remaining activity,6%
COc1cc2ncnc(Nc3ccc(F)c(Cl)c3)c2cc1OCCCN1CCOCC1,cell-free assay,,,0.5 µM,remaining signal,97.6%
Cn1cc(Cl)c2c(Oc3c(F)cc(Nc4cc(Cl)nc(N)n4)cc3F)ccnc21,cell-free assay,,competition with immobilised ligand,0.1 µM,remaining binding,100%
O=C(O)c1ccc2c(c1)nc(Nc1ccc3ccccc3c1)c1ncncc12,enzyme activity,inhibitor,radiometric,1 µM,remaining activity,1%
Nc1ncnc2occ(-c3ccc(NC(=O)Nc4cc(C(F)(F)F)ccc4F)cc3)c12,cell-free assay,inhibitor,,20 µM,remaining signal,0.1%
COc1cc2ncnc(Nc3ccc(Oc4ccccc4)cc3C)c2cc1OC,enzyme activity,inhibitor,,1 µM,inhibition,1%
CCC(=O)N[C@H]1CC[C@@H](C(=O)N(C)c2ccc(-c3nc4ccccc4o3)cc2)C1,cell-free assay,,competition with immobilised ligand,1 µM,remaining binding,80%
Cc1cc(NC(=O)c2cccc3cc(-c4cccc5[nH]nc(N)c45)ccc23)ccc1F,enzyme activity,inhibitor,,0.1 µM,activity vs control,95%
CNC(=O)c1ccc(Nc2ncc(C(F)(F)F)c(NCc3nccnc3N(C)S(C)(=O)=O)n2)cc1,cell-free assay,,competition with immobilised ligand,0.1 µM,remaining binding,27%
O=C(O)c1ccc2c(c1)nc(Nc1ccccc1)c1ccncc12,enzyme activity,inhibitor,radiometric,1 µM,remaining activity,30%
CNC(=O)c1cc(Oc2ccc(NC(=O)Nc3ccc(Cl)c(C(F)(F)F)c3)cc2)ccn1,enzyme activity,inhibitor,,0.3 µM,inhibition,14%
O=C(NCc1ncc(C(F)(F)F)cc1Cl)c1ccc2c(c1)C1(CCS(=O)(=O)CC1)[C@@H](C1CC1)N2S(=O)(=O)c1ccc(F)cc1,cell-free assay,,competition with immobilised ligand,1 µM,remaining binding,70%
O=C(O)c1ccc2c(c1)nc(NCCc1ccccc1)c1ncncc12,enzyme activity,inhibitor,radiometric,1 µM,remaining activity,18%
Cc1sc(C(=O)NC2COC2)cc1-n1cc(NC(=O)Nc2c(F)cccc2Cl)cn1,enzyme activity,inhibitor,,10 µM,remaining activity,116%
O=C(O)c1ccc2c(c1)nc(NCCc1ccccc1)c1ccncc12,enzyme activity,inhibitor,radiometric,1 µM,remaining activity,12%
COc1cc(/C=C/C(=O)CC(=O)/C=C/c2ccc(O)c(OC)c2)ccc1O,enzyme activity,inhibitor,,1 µM,activity vs control,44%
